In publication PMC9279635 (Acta Pharmaceutica Sinica. B, 2021):

How the values were obtained:
DDR1 = DDR1 (Homo sapiens, UniProt Q08345); experiment: ELISA kinase assay, DDR1; type: biochemical
RET = RET (Homo sapiens, UniProt P07949); experiment: ELISA kinase assay, RET; type: biochemical
Flt-3 = target: T1, Flt-3 (Homo sapiens, UniProt P36888); experiment: ELISA kinase assay, Flt-3; type: biochemical; conditions: read-out: Flt-3 inhibition@100 nmol/L
T1 sequence (P36888 27-993): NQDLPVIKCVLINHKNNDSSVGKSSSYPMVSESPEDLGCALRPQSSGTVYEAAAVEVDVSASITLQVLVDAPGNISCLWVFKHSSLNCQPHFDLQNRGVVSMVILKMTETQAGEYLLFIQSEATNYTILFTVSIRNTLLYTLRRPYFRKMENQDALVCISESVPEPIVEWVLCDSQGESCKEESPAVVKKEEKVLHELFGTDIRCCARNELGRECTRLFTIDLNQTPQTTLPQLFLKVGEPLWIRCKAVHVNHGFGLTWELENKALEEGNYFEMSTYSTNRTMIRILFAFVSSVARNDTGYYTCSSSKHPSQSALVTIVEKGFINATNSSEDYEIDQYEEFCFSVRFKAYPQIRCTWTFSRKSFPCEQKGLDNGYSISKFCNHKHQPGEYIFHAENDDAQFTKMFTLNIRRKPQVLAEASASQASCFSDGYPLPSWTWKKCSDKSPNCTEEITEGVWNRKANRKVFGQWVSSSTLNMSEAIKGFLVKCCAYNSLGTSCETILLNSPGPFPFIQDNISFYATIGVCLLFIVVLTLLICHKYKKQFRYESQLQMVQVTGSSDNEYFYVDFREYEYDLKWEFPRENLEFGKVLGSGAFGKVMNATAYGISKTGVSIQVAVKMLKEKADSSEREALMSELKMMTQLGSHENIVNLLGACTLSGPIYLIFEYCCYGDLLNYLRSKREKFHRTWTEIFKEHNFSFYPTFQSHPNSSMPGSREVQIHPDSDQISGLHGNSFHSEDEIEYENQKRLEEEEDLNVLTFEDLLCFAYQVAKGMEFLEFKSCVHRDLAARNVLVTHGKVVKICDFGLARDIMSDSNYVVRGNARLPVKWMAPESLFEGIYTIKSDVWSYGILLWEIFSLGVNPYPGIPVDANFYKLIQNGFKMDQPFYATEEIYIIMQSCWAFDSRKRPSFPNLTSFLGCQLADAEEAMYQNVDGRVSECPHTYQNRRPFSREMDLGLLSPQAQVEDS

KDR = KDR (Homo sapiens, UniProt P35968); experiment: ELISA kinase assay, KDR; type: biochemical; conditions: 10 nmol/L
ALK = ALK (Homo sapiens, UniProt Q9UM73); experiment: Kinase selectivity test, ALK; type: biochemical; conditions: 1 μmol/L
Chain of ALK (Q9UM73 19-1620): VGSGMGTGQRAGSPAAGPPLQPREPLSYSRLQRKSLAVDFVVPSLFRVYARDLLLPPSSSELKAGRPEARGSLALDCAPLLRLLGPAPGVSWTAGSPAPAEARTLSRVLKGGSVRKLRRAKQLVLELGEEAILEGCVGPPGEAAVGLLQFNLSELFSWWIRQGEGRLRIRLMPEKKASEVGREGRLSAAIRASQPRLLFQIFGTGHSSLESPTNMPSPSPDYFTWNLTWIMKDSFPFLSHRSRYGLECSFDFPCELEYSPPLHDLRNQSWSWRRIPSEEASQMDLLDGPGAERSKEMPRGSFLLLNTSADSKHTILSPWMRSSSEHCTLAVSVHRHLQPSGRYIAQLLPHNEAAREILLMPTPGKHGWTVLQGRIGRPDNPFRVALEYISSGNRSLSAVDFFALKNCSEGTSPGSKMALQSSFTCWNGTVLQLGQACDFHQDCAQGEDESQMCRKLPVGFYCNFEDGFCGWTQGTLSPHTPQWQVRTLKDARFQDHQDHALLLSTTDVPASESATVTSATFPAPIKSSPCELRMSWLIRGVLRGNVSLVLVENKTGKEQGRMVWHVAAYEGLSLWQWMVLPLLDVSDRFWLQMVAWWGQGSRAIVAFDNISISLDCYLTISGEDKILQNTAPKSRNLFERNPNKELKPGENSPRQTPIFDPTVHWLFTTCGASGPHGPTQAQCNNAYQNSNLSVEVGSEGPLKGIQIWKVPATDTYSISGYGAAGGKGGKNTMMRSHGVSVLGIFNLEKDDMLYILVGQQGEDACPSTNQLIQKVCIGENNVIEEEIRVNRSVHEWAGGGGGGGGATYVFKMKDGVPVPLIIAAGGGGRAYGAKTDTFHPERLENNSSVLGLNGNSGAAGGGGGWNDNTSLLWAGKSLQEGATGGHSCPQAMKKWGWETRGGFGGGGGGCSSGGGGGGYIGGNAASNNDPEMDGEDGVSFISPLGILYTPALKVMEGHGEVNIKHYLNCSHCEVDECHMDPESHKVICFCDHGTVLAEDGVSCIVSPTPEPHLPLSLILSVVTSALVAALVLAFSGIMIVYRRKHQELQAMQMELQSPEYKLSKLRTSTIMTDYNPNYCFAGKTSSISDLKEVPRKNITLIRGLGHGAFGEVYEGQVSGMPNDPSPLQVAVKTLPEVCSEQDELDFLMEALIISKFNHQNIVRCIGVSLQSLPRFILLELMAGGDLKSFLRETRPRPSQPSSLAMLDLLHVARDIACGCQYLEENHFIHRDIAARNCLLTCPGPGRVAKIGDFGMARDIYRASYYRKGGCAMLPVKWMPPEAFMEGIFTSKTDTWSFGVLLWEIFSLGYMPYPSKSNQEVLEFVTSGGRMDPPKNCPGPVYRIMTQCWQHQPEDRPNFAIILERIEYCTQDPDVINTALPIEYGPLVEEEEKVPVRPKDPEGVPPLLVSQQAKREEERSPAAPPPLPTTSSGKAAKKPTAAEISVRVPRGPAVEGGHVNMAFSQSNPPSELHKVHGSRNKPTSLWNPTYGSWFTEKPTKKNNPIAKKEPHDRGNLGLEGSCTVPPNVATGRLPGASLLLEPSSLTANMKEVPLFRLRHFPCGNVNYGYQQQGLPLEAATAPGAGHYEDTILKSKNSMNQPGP

ABL = ABL (Homo sapiens, UniProt P00519); experiment: Kinase selectivity test, ABL; type: biochemical; conditions: 10 nmol/L
VEGFR-1 = VEGFR-1 (Homo sapiens, UniProt P17948); experiment: Kinase selectivity test, VEGFR-1; type: biochemical; conditions: 10 nmol/L
PDGFR = experiment: Kinase selectivity test, PDGFR; type: biochemical; conditions: 10 nmol/L
EPH-A2 = EPH-A2 (Homo sapiens, UniProt P29317); experiment: Kinase selectivity test, EPH-A2; type: biochemical; conditions: 10 nmol/L
Chain of EPH-A2 (P29317 24-976): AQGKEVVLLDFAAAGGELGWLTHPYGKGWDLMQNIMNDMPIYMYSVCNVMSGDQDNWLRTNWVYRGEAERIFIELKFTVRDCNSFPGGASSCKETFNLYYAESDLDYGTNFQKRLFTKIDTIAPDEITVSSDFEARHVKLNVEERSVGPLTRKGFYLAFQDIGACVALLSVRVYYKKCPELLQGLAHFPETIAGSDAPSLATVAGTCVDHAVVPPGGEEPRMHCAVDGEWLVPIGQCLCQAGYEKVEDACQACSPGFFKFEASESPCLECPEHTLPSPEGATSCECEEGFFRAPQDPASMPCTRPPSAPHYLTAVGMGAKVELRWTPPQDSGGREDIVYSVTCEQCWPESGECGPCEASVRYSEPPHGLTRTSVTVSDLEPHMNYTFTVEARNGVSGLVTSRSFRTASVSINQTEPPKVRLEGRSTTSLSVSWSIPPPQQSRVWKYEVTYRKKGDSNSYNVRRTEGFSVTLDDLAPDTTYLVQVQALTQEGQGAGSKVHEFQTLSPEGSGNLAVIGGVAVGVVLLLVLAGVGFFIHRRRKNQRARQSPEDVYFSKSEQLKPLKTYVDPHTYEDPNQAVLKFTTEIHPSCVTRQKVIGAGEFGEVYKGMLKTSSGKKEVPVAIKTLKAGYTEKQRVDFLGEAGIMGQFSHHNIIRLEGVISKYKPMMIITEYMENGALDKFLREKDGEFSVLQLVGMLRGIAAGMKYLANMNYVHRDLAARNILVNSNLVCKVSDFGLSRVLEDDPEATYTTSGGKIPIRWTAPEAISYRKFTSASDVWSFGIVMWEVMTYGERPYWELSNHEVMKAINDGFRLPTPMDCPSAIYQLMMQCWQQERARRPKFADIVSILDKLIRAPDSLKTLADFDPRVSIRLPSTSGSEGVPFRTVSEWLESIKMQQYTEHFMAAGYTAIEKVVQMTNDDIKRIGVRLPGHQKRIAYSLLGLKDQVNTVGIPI

AXL = target: T2, AXL (Homo sapiens, UniProt P30530); experiment: Kinase selectivity test, AXL; type: biochemical; conditions: 10 nmol/L
T2 sequence (P30530 26-894): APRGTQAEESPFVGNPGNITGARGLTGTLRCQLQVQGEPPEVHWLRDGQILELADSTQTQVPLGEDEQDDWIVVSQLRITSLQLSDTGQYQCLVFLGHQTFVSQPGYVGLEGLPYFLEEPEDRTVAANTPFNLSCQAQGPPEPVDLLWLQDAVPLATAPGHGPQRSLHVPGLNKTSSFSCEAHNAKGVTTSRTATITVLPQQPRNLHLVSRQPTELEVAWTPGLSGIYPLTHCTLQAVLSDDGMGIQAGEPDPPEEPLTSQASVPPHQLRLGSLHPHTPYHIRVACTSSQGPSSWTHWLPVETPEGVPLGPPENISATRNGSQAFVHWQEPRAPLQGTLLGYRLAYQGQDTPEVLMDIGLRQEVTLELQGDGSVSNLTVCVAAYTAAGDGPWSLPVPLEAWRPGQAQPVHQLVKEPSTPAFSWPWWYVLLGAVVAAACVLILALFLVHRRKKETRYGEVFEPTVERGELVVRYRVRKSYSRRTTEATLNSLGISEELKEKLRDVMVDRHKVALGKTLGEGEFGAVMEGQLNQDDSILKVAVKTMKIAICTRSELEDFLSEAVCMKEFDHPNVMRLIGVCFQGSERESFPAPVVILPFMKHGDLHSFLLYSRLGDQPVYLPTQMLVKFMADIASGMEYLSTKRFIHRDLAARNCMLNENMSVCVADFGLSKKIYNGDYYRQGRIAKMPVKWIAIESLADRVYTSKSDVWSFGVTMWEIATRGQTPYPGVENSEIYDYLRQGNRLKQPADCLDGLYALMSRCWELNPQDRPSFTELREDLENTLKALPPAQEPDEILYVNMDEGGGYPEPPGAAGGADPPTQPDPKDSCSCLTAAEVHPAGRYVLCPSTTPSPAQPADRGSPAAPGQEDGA

FGFR-1 = FGFR-1 (Homo sapiens, UniProt P11362); experiment: Kinase selectivity test, FGFR-1; type: biochemical; conditions: 10 nmol/L
Chain of FGFR-1 (P11362 22-822): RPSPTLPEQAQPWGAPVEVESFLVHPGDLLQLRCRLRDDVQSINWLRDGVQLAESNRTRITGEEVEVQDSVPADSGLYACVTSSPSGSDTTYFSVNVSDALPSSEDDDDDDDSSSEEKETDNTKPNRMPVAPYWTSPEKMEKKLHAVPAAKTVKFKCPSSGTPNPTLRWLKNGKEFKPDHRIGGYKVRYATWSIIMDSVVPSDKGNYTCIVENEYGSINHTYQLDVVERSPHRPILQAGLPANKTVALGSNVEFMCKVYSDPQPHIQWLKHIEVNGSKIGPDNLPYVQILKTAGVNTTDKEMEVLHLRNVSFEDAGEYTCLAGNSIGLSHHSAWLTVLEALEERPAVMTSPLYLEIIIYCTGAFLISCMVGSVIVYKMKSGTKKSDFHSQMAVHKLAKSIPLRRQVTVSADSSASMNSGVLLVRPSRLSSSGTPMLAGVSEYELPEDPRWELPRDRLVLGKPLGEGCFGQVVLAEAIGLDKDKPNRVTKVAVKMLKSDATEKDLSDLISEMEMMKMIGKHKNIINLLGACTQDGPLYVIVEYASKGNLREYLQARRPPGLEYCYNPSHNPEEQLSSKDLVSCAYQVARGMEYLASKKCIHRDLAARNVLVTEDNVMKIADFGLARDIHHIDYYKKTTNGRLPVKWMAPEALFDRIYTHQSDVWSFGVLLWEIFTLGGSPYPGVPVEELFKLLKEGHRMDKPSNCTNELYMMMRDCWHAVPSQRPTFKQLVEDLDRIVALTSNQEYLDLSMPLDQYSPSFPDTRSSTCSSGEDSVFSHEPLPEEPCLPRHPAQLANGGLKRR

ErbB4 = ErbB4 (Homo sapiens, UniProt Q15303); experiment: Kinase selectivity test, ErbB4; type: biochemical; conditions: 10 nmol/L
c-Src = c-Src (Homo sapiens, UniProt P12931); experiment: Kinase selectivity test, c-Src; type: biochemical; conditions: 10 nmol/L
Chain of c-Src (P12931 whole entry): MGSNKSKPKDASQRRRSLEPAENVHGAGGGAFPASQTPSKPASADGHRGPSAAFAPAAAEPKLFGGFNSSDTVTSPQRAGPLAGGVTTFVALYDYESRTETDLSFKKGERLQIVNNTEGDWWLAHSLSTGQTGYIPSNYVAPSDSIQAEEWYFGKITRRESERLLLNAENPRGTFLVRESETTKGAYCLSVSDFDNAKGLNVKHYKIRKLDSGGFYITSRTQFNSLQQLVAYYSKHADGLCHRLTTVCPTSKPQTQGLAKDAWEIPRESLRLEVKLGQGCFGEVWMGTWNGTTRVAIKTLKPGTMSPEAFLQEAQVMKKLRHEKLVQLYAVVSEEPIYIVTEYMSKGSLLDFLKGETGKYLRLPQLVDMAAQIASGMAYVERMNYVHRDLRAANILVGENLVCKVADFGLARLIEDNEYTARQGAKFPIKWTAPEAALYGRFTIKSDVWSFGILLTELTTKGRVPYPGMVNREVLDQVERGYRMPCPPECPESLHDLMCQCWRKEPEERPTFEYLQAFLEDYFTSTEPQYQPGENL

[1] = tested on: DDR2 phosphorylation in MRC-5; experiment: DDR2 phosphorylation in TGF-β stimulated MRC-5; type: cell-based; conditions: 1 μmol/L, MRC-5, 24 h TGF-β stimulation
Procedure, shortened: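 Confluent MRC-5 fibroblasts are stimulated with TGF-β (5 ng/mL) and treated with a range of test compound concentrations for 24 h. Western blots are probed for phospho-DDR2, fibronectin, α-SMA, with GAPDH as loading control.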

Chain of RET (P07949 29-1114): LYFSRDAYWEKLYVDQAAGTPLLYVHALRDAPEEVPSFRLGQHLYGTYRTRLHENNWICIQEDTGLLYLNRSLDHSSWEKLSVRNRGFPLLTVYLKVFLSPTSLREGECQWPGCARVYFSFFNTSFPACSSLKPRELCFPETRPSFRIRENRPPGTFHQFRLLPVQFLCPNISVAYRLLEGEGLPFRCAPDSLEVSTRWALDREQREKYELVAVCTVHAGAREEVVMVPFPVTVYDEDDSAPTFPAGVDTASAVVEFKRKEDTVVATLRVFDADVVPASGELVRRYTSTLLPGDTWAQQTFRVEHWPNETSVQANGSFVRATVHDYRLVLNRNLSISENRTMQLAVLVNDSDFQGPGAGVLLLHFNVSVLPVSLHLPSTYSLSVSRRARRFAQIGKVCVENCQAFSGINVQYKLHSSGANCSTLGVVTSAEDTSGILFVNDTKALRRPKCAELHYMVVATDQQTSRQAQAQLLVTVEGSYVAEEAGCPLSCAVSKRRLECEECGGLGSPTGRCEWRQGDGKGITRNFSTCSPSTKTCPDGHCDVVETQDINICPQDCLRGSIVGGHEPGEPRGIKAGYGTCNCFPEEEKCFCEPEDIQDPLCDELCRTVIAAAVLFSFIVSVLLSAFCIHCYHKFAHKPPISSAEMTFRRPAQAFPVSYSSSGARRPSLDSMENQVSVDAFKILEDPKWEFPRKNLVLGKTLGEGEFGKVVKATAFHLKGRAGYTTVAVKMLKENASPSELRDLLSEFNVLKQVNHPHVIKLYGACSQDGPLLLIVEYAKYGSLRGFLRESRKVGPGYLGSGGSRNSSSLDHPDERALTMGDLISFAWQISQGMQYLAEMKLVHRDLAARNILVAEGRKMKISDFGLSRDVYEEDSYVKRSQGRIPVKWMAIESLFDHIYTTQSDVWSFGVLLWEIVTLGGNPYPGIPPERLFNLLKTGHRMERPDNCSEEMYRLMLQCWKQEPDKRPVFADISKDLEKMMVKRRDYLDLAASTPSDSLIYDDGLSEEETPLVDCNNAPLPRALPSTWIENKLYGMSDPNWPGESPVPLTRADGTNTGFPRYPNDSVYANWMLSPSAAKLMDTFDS

IC50 (DDR1): 8.13 nM
inhibition at 0.01 µM (RET; read-out: RET inhibition @10 nmol/L): > 50%
inhibition at 0.1 µM (RET; read-out: RET inhibition @100 nmol/L): 97.2%
inhibition at 0.1 µM (Flt-3): 80.3%
KDR inhibition ratio (KDR): over 50%
inhibition ratio on ALK (ALK): 18.5%
ABL inhibition ratio (ABL): over 50%
VEGFR-1 inhibition ratio (VEGFR-1): over 50%
PDGFR inhibition ratio (PDGFR): over 50%
EPH-A2 inhibition ratio (EPH-A2): over 50%
AXL inhibition ratio (AXL): over 50%
FGFR-1 inhibition ratio (FGFR-1): over 50%
ErbB4 inhibition ratio (ErbB4): over 50%
c-Src inhibition ratio (c-Src): over 50%
SMILES: Cc1ccc(C(=O)Nc2cccc(C(F)(F)F)c2)cc1-c1ccc2nc(Nc3cnn(C)c3)ncc2c1 [Compound 22, 4-Methyl-3-(2-((1-methyl-1H-pyrazol-4-yl)amino)quinazolin-6-yl)-N-(3-(trifluoromethyl)phenyl)benzamide]
inhibition of DDR2 phosphorylation [1]: high inhibitory activity
